Test [1] relates to P. aeruginosa PAK mexAB-oprM, EDDHA, OD600 growth, 28 h. The experiment in a line: efflux-deficient P. aeruginosa PAK growth delay, dose response, whole organism, PAK mexAB-OprM mutant, OD600, EDDHA, dry powder, set 3 (AID 624072). A digest of the protocol: (§1)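 Test system: Pseudomonas aeruginosa PAK efflux pump deletion mutant ΔmexAB-oprM; incubation: 28 h at 30 °C; buffer or medium: iron-limited succinate M9 medium, pH 7.0, with 2 µM EDDHA chelator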

Assay in test [2]: as above
As to conditions: P. aeruginosa PAK mexAB-oprM, EDDHA, OD600 growth, 28 h; at 100 µM (top of the series). A digest of the protocol: as §1

Activity calls are given as the source filed them.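 The calls were made as follows: active = compounds whose fitted curve reaches a 35% growth drop at up to twice the top tested dose; inconclusive = flat curve with a 30 to 70% growth drop, or poor fit; inactive = opposite effect, flat curve, or crossing beyond the limit.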

For the compound `N#CC(c1cccc(Cl)n1)c1ccc(Cl)cc1F` (stereo not given), the AC35 in test [1] was 6.02 µM. As for `CCCCC(c1ccc(Cl)cc1)c1nn[nH]n1` (stereo not given), in test [1], the AC35 was 97.2 µM. For `COCCNC(C#N)c1ccc(Cl)cc1` (stereo not given), the activity change, negative = growth inhibition in test [2] was -9.68% (inactive).

Turning to `N#CC(c1ccc(F)cc1)c1cccc(C(F)(F)F)n1` (stereo not given), the AC35 in test [1] is 3 µM. For the compound `N#CC(c1ccc(Cl)cc1)c1ccc(Cl)cn1` (stereo not given), in test [1], the AC35 was 9.77 µM. As for `N#CC(c1ccc(Cl)cc1)c1cccc(Cl)n1` (stereo not given), the AC35 in test [1] is 5.35 µM. Same read-out and setting: under `N#CC(c1ccc(Cl)cc1)c1ncccc1Cl` (stereo not given) stands 6.94 µM.

Regarding `N#CC(c1ccc(Cl)cc1)c1cccc(C(F)(F)F)n1` (stereo not given), the AC35 in test [1] was 3.92 µM. For `COCCC(C#N)c1ccc(F)cc1` (stereo not given), the AC35 in test [1] was 98.3 µM. Consider `N#CC(c1cccc(C(F)(F)F)n1)c1ccc(Cl)cc1F` (stereo not given), for which the AC35 in test [1] was 4.24 µM.
